Source: ChEMBL document CHEMBL1157701, “Inhibition of IkB kinase and NF-kappaB by a novel synthetic compound SK 2009” (Bioorg Med Chem, 2010)
Activity calls are given as the source filed them. No cut-off for these calls is given here.

Assays:
[1] = system: KBM5; experiment: Cytotoxicity against human KBM5 cells at 10 uM after 72 hrs by MTT assay; format: functional, cell-based
Method in brief: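 MTT viability: KBM-5 cells (5000 per well) in triplicate with or without compound for 72 h at 37 °C. MTT (5 mg/ml in PBS) added for 2 h at 37 °C. Extraction buffer (20% SDS, 50% dimethylformamide) added overnight at 37 °C, then OD read at 570 nm.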

[2] = system: KBM5; experiment: Inhibition of TNF-alpha-induced NF-kappaB activation in human KBM5 cells at 100 uM treated for 12 hrs before TNFalpha challenge measured after 30 mins by EMSA relative to control; format: cell-based
Method in brief: (§1)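 KBM-5 cells (1×10^6/mL) preincubated with compound for 12 h, then stimulated with 0.1 nM TNFα for 30 min. Nuclear extracts (15 μg protein) incubated with 16 fmol 32P-end-labeled 45-mer HIV LTR NF-κB oligonucleotide for 30 min at 37°C and resolved by EMSA. DMSO stock diluted in culture medium.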

[3] = Cytotoxicity against human KBM5 cells assessed as cell viability at 100 uM by trypan blue assay; format: cell-based; conditions: read-out: Activity
[4] = system: KBM5; experiment: Inhibition of TNF-alpha-induced NF-kappaB activation in human KBM5 cells at 100 uM treated for 12 hrs before TNFalpha challenge measured after 30 mins by EMSA; format: cell-based; method in brief: as §1
[5] = Inhibition of cyclin D1 protein expression in TNF-alpha-stimulated human KBM5 cells at 100 uM after 6 to 24 hrs by Western blot analysis; format: functional, cell-based
Method in brief: (§2)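 Western blot: KBM-5 lysates (30 μg protein) separated by SDS-PAGE and probed with anti-cyclin D1, Bcl-2 or VEGF (1:1000). HRP secondary (1:3000) applied for 2 h, detection by ECL, bands quantified by densitometry.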

[6] = system: KBM5; experiment: Inhibition of TNF-alpha-induced IKK activation in human KBM5 cells at 100 uM treated for 12 hrs before TNFalpha challenge by immunoprecipitation assay; format: cell-based; conditions: TDE = time-dependent effect
Method in brief: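 KBM-5 cells (5×10^6/mL) preincubated with 100 μM compound for 12 h, then given 1 nM TNF for the indicated times. IKK immunoprecipitated from whole-cell lysates with anti-IKK-α and assayed at 30°C for 30 min: 50 mM HEPES pH 7.4, 20 mM MgCl2, 2 mM DTT, [32P]ATP, unlabeled ATP, 2 μg GST-IκBα(1-54). Phosphorylated substrate shown by SDS-PAGE/phosphorimaging; total IKK-α/β by immunoblot.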

[7] = system: KBM5; experiment: Inhibition of NF-kappaB activation in human KBM5 cells at 100 uM treated for 12 hrs before TNFalpha challenge measured after 4 hrs by EMSA relative to control; format: cell-based
[8] = Inhibition of VEGF protein expression in TNF-alpha-stimulated human KBM5 cells at 100 uM after 6 to 24 hrs by Western blot analysis; format: functional, cell-based; method in brief: as §2
[9] = system: KBM5; experiment: Inhibition of NF-kappaB activation in human KBM5 cells at 100 uM treated for 12 hrs before TNFalpha challenge by EMSA; format: cell-based; conditions: TDE = time-dependent effect; method in brief: as §1
[10] = target: Transcription factor p65 (Homo sapiens) (UniProt Q04206); experiment: Inhibition of nuclear DNA binding to NF-kappaB p65 subunit in TNF-alpha-stimulated human KBM5 cells at 100 uM after 30 mins by EMSA relative to control; format: cell-based
Chain of Transcription factor p65 (Homo sapiens) (Q04206 whole entry): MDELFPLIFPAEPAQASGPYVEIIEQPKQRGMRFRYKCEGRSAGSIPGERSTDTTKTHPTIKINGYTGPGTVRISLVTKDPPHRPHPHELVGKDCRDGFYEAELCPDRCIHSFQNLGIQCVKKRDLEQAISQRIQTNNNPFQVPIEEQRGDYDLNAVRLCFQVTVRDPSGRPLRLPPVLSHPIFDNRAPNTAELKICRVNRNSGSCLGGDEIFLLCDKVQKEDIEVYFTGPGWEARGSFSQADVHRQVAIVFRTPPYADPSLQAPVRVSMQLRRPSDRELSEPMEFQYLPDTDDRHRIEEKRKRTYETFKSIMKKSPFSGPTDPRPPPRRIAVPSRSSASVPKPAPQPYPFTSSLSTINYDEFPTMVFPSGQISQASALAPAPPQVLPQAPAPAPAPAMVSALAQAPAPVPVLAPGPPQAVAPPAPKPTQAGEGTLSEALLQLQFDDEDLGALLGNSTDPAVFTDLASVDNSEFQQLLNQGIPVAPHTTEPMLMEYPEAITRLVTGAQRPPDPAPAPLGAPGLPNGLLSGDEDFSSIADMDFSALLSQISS
Method in brief: (§3)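 Direct DNA-binding test: nuclear extracts from untreated KBM-5 cells or cells given 0.1 nM TNF for 30 min were incubated for 30 min with compound at various concentrations. Binding to a 32P-labeled HIV LTR κB oligonucleotide was then assessed by EMSA.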

[11] = target: Transcription factor p65 (Homo sapiens) (UniProt Q04206); experiment: Inhibition of nuclear DNA binding to NF-kappaB p65 subunit in TNF-alpha-stimulated human KBM5 cells at 10 uM after 30 mins by EMSA relative to control; format: cell-based; method in brief: as §3
[12] = system: KBM5; experiment: Inhibition of NF-kappaB activation in human KBM5 cells at 100 uM treated for 12 hrs before TNFalpha challenge measured after 6 hrs by EMSA relative to control; format: cell-based
Method in brief: (§4)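 Time course: KBM-5 cells (1×10^6/mL) exposed to 100 μM compound for varying times before 0.1 nM TNF for 30 min. Nuclear extracts (15 μg protein) were probed by EMSA with 16 fmol 32P-labeled HIV LTR κB 45-mer for 30 min at 37°C.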

[13] = system: KBM5; experiment: Inhibition of NF-kappaB activation in human KBM5 cells at 5 to 100 uM treated for 12 hrs in absence of TNFalpha by EMSA
[14] = system: KBM5; experiment: Inhibition of Bcl-2 protein expression in TNF-alpha-stimulated human KBM5 cells at 100 uM after 6 to 24 hrs by Western blot analysis; format: functional, cell-based; method in brief: as §2
[15] = target: Transcription factor p65 (Homo sapiens) (UniProt Q04206); experiment: Inhibition of nuclear DNA binding to NF-kappaB p65 subunit in TNF-alpha-stimulated human KBM5 cells at 25 uM after 30 mins by EMSA relative to control; format: cell-based; method in brief: as §3
[16] = system: KBM5; experiment: Intrinsic activity at IKK in TNF-alpha-stimulated human KBM5 cells at 10 to 100 uM added directly to IKK immune complexes in vitro by immunoprecipitation assay
[17] = system: KBM5; experiment: Inhibition of NF-kappaB activation in human KBM5 cells at 100 uM treated for 12 hrs before TNFalpha challenge measured after 8 hrs by EMSA relative to control; format: cell-based; method in brief: as §4
[18] = system: KBM5; experiment: Inhibition of TNF-alpha-induced NF-kappaB activation in human KBM5 cells treated for 12 hrs before TNFalpha challenge measured after 30 mins by EMSA; format: cell-based; method in brief: as §1
[19] = system: KBM5; experiment: Inhibition of NF-kappaB activation in human KBM5 cells at 100 uM treated for 12 hrs before TNFalpha challenge measured after 12 hrs by EMSA relative to control; format: cell-based; method in brief: as §4
[20] = target: Transcription factor p65 (Homo sapiens) (UniProt Q04206); experiment: Inhibition of nuclear DNA binding to NF-kappaB p65 subunit in TNF-alpha-stimulated human KBM5 cells at 50 uM after 30 mins by EMSA relative to control; format: cell-based; method in brief: as §3

SMILES | Activity [1] | fold change (FC) [2] | viability at 100 µM [3] [%] | inhibition [4] [%] | further results
CCCCCCCC[C@H](CO)[C@H](O)CCOCc1ccccc1 | Active | 1.1 | 97 |  | 
CCCCCCCCCCCCCC[C@H]1COC(=O)C[C@H]1O | Active | 3.6 | 95 | 30 | 
CCCCCCCCCC(=O)N1C(=O)OC[C@@H]1Cc1ccccc1 | Active | 2.4 | 97 |  | 
CCCCCCCC[C@H](C(=O)N1C(=O)OC[C@@H]1Cc1ccccc1)[C@H](O)CCOCc1ccccc1 | Active | 1.3 | 98 |  | 
CCCCCCC[C@H](CO)[C@H](O)CCOCc1ccccc1 | Active | 4.5 | 98 | 100 | inhibition [5]: Active; inhibition [6]: tde; fold change (FC) [7]: 4.2; inhibition [8]: Active; inhibition [9]: tde; fold change (FC) [10]: 3.9; fold change (FC) [11]: 3.8; fold change (FC) [12]: 3.1; inhibition [13]: inactive; inhibition [14]: Active; fold change (FC) [15]: 3.9; Activity [16]: inactive; fold change (FC) [17]: 2.5; inhibition [18]: Dose-dependent effect; fold change (FC) [19]: 1; fold change (FC) [20]: 3.8
CCCCCCCC[C@@H]1COC(C)(C)O[C@@H]1CCOCc1ccccc1 | Active | 1.4 | 97 |  | 
